Assay results reported in article PMC8092417 (Anti-cancer drugs, 2020).

Experiments:
[1] = test system: BT-549 cells; test: qRT-PCR of epithelial and mesenchymal genes; type: cell-based, human; conditions: BT-549, 1 μM, 72 hours
Outline: (§1)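 Cells were treated 72 h with test compound (1 μM) or DMSO. Total RNA was column-isolated and checked for quantity and quality by absorbance (260, 280 nm). Then 2 μg total RNA was reverse-transcribed and gene expression measured by qRT-PCR.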

[2] = test system: HLA+CD44+CD24- cancer stem cells of TU-BcX-4IC-implanted mice; test: Flow cytometry for circulating cancer stem cells in peripheral blood; type: in vivo, SCID/Beige mice; conditions: 25 mg/kg bid, vs DMSO vehicle
Outline: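 Female SCID/Beige mice (n=5/group) carried TU-BcX-4IC tumor implants (3 × 3 mm) in the mammary fat pads and received i.p. test compound or DMSO vehicle twice daily for 15 days. Intracardiac blood was stored in EDTA […], RBC-lysed ([…] NH4Cl, pH 7.2–7.4), Fc-blocked, and stained with anti-human CD24, EpCAM and CD44. At least 5000 events were analyzed; n=4 mice/group; mean ± SEM.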

[3] = test system: TU-BcX-4IC cells; test: qRT-PCR of epithelial and mesenchymal genes; type: cell-based, human; conditions: 1 μM, 72 hours
Outline: as §1

[4] = test system: MDA-MB-231 M2 spheres; test: Mammosphere formation and area quantification; type: cell-based, human; conditions: MDA-MB-231, 7 days treatment
Outline: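 MDA-MB-231 cells were seeded at 1,000/well in low-attachment wells in serum-free F12/DMEM plus B-27 and allowed 24 h to form spheres. Spheres were then treated with test compound or DMSO for one week, re-dosed every three days. Imaging was at 40X or 100X. Sphere length and width were measured, area was calculated, and values were compared with DMSO controls.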

[5] = molecular target: RET (Homo sapiens, UniProt P07949); test: Kinase inhibition assay; type: biochemical; conditions: 1 μM
[6] = test system: TU-BcX-4IC cells; test: Phalloidin immunofluorescence with morphometric quantification; type: cell-based, human; conditions: 1 μM, 72 hours
[7] = test system: TU-BcX-4IC tumors; test: qRT-PCR of ex vivo treated PDX tumor pieces; type: cell-based, human; conditions: TU-BcX-4IC tumor pieces, 1 μM, 72 hours
[8] = molecular target: T1, NEK2 (Homo sapiens, UniProt P51955); test: Kinase inhibition assay; type: biochemical; conditions: 1 μM
T1 sequence (P51955 1-445): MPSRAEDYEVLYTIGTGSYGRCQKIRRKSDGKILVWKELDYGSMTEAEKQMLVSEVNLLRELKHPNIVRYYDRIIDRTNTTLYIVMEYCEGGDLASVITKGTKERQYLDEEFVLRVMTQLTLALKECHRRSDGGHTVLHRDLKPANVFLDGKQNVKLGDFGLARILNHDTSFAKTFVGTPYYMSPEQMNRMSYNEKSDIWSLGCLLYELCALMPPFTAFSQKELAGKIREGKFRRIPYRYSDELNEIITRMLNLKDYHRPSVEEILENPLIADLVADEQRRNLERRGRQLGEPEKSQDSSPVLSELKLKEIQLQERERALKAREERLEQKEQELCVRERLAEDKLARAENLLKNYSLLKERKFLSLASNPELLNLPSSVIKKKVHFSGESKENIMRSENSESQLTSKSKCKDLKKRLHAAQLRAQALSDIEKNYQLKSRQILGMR

Chain of RET (P07949 29-1114): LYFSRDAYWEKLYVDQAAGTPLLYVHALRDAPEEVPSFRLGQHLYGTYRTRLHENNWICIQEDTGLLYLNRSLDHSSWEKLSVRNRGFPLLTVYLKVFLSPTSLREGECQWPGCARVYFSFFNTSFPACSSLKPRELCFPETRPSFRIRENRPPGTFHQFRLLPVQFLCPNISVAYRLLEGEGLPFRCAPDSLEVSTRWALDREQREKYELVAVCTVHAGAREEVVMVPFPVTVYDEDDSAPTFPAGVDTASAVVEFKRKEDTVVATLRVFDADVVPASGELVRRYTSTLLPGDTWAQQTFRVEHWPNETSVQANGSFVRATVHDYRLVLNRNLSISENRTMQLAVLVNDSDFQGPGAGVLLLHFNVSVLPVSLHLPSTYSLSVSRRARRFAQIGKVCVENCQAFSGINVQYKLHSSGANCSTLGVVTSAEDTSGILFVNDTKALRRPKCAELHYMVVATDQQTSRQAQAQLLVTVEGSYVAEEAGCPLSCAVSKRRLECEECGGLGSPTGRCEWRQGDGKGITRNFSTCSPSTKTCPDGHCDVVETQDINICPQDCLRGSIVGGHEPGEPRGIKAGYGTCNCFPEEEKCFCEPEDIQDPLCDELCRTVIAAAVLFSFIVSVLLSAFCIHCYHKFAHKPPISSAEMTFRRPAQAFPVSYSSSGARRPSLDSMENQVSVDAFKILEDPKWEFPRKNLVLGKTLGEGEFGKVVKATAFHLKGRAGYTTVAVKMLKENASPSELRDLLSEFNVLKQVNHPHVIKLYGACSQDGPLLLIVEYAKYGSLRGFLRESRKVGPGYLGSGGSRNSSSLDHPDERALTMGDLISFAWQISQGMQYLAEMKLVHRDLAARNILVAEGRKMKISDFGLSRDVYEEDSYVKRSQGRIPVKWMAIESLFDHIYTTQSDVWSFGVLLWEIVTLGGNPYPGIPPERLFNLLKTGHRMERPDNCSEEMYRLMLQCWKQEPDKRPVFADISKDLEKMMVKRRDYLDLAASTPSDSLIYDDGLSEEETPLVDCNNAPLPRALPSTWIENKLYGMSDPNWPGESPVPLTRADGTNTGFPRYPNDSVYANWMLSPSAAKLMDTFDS

C[C@@H](Oc1cc(-n2cnc3ccc(NC(=O)NC(C)(C)C)cc32)sc1C(N)=O)c1ccccc1Cl [GSK346294A]
CDH1 mRNA expression [1]: significantly reduced CDH1 mRNA expression | MMP9 mRNA expression [1]: Neither GSK346294A nor GSK448459A affected MMP9 expression | SNAI1 mRNA expression [1]: no significant effects on SNAI1 expression | cFOS mRNA expression [1]: suppressive effects in all three TNBC cell lines, although not significantly | CSC populations in peripheral blood [2]: suppressed the CSC populations in the peripheral blood of mice implanted with TU-BcX-4IC tumors, although not significantly | MMP9 mRNA expression [3]: Neither GSK346294A nor GSK448459A affected MMP9 expression | ZEB1 mRNA expression [3]: suppressed ZEB1 expression in TU-BcX-4IC cells albeit not significantly | cFOS mRNA expression [3]: suppressive effects in all three TNBC cell lines, although not significantly | Sphere area [4]: significantly increased sphere area | Activity against RET [5]: moderate activity | Nuclear area fraction [6]: most significantly reduced nuclear area fraction | Total cell area [6]: largest overall areas | MMP9 mRNA levels [7]: did not reduce MMP9 levels | Reversal of mesenchymal phenotype on a transcript level [7]: did not reverse the mesenchymal phenotype | Binding activity to NEK2 [8]: 5%
